This note sets out measurements from PubChem BioAssay AID623932 (Vanderbilt High Throughput Screening Facility, 2012).

Each structure is given as a SMILES string. Calls of active or inactive are those of the source.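 How the source made its calls: active means at one tested dose, specific binding or response inhibited over 50%; inactive means the rest.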

This test is described as follows: off-target radioligand displacement across receptor panel, profiling panel, selectivity assay, biochemical, Ricerca panel (AID 623932). The settings on record: Ricerca radioligand binding panel, % inhibition, at 10 µM, stronger effect = higher value. Summed up:
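Read-out: % loss of selective radioligand binding; system: radioligand binding panel; benchmarks: reference standards included in every panel assay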
For orientation: Loss of bound radioactivity is the signal in a displacement assay; it reports binding, not function.

`Cc1cc(NC(=O)Nc2ccc(F)c(F)c2)n(-c2ccccc2)n1`: the inhibition was 60% (inactive). The same molecule returned an inhibition (NMDA binding inhibition) of 21%. Also, the inhibition (measured here: 5-HT2B binding inhibition) was determined as 46%. This molecule came in with an inhibition (measured here: DAT binding inhibition) of 12%. The same molecule gave an inhibition (measured here: GABA-A flunitrazepam binding inhibition) of 24%. The inhibition (measured here: GABA-A muscimol binding inhibition) stood at 49%. Further, for the setting “measured here: NET binding inhibition”, the inhibition was 15%. Where the note is “measured here: NPY Y1 binding inhibition”, this molecule returned an inhibition of 24%. The molecule also returned an inhibition (measured here: P2X binding inhibition) of 16%. Also, the inhibition (measured here: dopamine D2S binding inhibition) came to 16%. Also, the inhibition (measured here: hERG binding inhibition) worked out at 10%. Also, the inhibition (measured here: imidazoline I2 binding inhibition) was determined as 20%. Moreover, the inhibition (measured here: mu opioid binding inhibition) amounted to 21%.

In general, inhibition refers to the percentage by which the read-out fell short of the control.
